Laboratory results: ChEMBL document CHEMBL1157365, “Efficacy of telavancin in the treatment of experimental endocarditis due to glycopeptide-intermediate Staphylococcus aureus” (Antimicrob Agents Chemother, 2007)
≈ marks a conversion by molar mass, not a printed value. Calls of active or inactive are those of the source.

Tests used:
[1] = Cmax in human at 1 g, iv administered every 12 hrs; assay type: ADME, organism-based; design: dose 1 g, route intravenous; conditions: in vivo
[2] = system: Staphylococcus aureus; assay: Antibacterial activity against glycopeptide-intermediate resistant Staphylococcus aureus ATCC 700788 by microbroth dilution method; assay type: functional
Summary of the method: (§1)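 MIC and MBC were determined by broth microdilution in cation-adjusted Mueller-Hinton broth per CLSI guidelines. S. aureus ATCC 29213 served as the control strain. Strains were stored frozen in skim milk at −80°C and subcultured on 5% sheep blood Columbia agar before each run.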

[3] = system: Staphylococcus aureus; assay: Antibacterial activity against glycopeptide-intermediate resistant Staphylococcus aureus HIP 5836 isolate by microbroth dilution method; assay type: functional; summary of the method: as §1
[4] = system: Staphylococcus aureus; assay: Antibacterial activity against glycopeptide-intermediate resistant Staphylococcus aureus HIP 5836 isolate assessed as reduction of bacterial count after 24 hrs by time kill curve study; assay type: functional
Summary of the method: (§2)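 Duplicate time-kill curves followed CLSI criteria with an inoculum of 10⁵ CFU/ml. Viable counts were taken at 0, 4 and 24 h. Bactericidal activity was defined as a ≥3 log₁₀ CFU/ml drop at 24 h versus the starting inoculum.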

[5] = system: Staphylococcus aureus; assay: Antibacterial activity against glycopeptide-intermediate resistant Staphylococcus aureus ATCC 700788 assessed as reduction of bacterial count after 24 hrs by time kill curve study; assay type: functional; summary of the method: as §2
[6] = Terminal half life in human at 1 g, iv administered every 12 hrs; assay type: ADME, organism-based; conditions: in vivo
[7] = AUC in human at 1 g, iv administered every 12 hrs; assay type: ADME, organism-based; conditions: plasma
[8] = Protein binding in human at 1 g, iv administered every 12 hrs; assay type: ADME, organism-based; conditions: in vivo, read-out: PB
[9] = AUC in rabbit at 25 mg/kg, iv; assay type: ADME, organism-based, Oryctolagus cuniculus; design: dose 25 mg/kg, route intravenous; conditions: plasma
Summary of the method: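 Five healthy rabbits received a 25 mg/kg i.v. dose through a jugular-to-cava catheter. Blood was drawn through a carotid catheter at 0, 0.25, 0.5, 1, 2, 3, 4, 5 and 6 h. Plasma vancomycin was measured by latex-boosted immunoturbidimetry, detection limit 0.8 μg/ml. Elimination rate, half-life and AUC were reported as mean ± variation.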

[10] = Terminal half life in rabbit at 1 g, iv administered twice daily; assay type: ADME, organism-based, Oryctolagus cuniculus; conditions: in vivo
Summary of the method: (§3)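 Rabbits carried a carotid artery catheter for blood sampling and a jugular-to-cava catheter for infusion. A computer-controlled pump delivered the drug to simulate the human profile of 1 g i.v. twice daily. Vancomycin was measured by latex-boosted immunoturbidimetry, detection limit 0.8 μg/ml. Rabbits per group: n = 3 or 5.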

[11] = AUC in rabbit at 1 g, iv administered twice daily; assay type: ADME, organism-based, Oryctolagus cuniculus; conditions: plasma; summary of the method: as §3
[12] = Cmax in rabbit at 1 g, iv administered twice daily; assay type: ADME, organism-based, Oryctolagus cuniculus; design: dose 1 g, route intravenous; conditions: in vivo; summary of the method: as §3
[13] = Ratio of AUC in rabbit at 1 g, iv bid to MIC for Staphylococcus aureus HIP 5836 isolate; assay type: functional
Summary of the method: (§4)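 A computer-controlled pump infused vancomycin to mimic the human 1 g i.v. every-12-h profile. Blood was drawn at 0–6 h after infusion start. Vancomycin was measured by latex-boosted immunoturbidimetry (detection limit 0.8 μg/ml). AUC was divided by the MIC, determined by CLSI broth microdilution in cation-adjusted Mueller-Hinton broth.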

[14] = Ratio of AUC in rabbit at 1 g, iv bid to MIC for Staphylococcus aureus ATCC 700788; assay type: functional; summary of the method: as §4
[15] = system: Staphylococcus aureus; assay: Antibacterial activity against glycopeptide-intermediate resistant Staphylococcus aureus ATCC 700788 infected New Zealand white rabbit endocarditis model assessed as bacterial count per gram of microbial vegetation at 1 g, iv administered every 12 hrs for 2 days
[16] = system: Staphylococcus aureus; assay: Antibacterial activity against glycopeptide-intermediate resistant Staphylococcus aureus HIP 5836 isolate infected New Zealand white rabbit endocarditis model assessed as bacterial count per gram of microbial vegetation at 1 g, iv administered every 12 hrs for 2 days
[17] = Cmax in human at 7.5 mg/kg, iv administered every 24 hrs; assay type: ADME, organism-based; design: dose 7.5 mg/kg, route intravenous; conditions: in vivo
[18] = Terminal half life in human at 7.5 mg/kg, iv administered every 24 hrs; assay type: ADME, organism-based; design: dose 7.5 mg/kg, route intravenous; conditions: in vivo
[19] = Terminal half life in human at 10 mg/kg, iv administered every 24 hrs; assay type: ADME, organism-based; design: dose 10 mg/kg, route intravenous; conditions: in vivo
[20] = AUC in human at 7.5 mg/kg, iv administered every 24 hrs; assay type: ADME, organism-based; design: dose 7.5 mg/kg, route intravenous; conditions: plasma
[21] = AUC in human at 10 mg/kg, iv administered every 24 hrs; assay type: ADME, organism-based; design: dose 10 mg/kg, route intravenous; conditions: plasma
[22] = system: Homo sapiens; assay: Protein binding in human at 7.5 mg/kg, iv administered every 24 hrs; assay type: ADME, organism-based; design: dose 7.5 mg/kg, route intravenous; conditions: in vivo
[23] = system: Staphylococcus aureus; assay: Antibacterial activity against glycopeptide-intermediate resistant Staphylococcus aureus HIP 5836 isolate infected New Zealand white rabbit endocarditis model assessed as sterile bacterial vegetation at 10 mg/kg, iv administered every 24 hrs for 2 days; assay type: functional
Summary of the method: (§5)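 After 24 h they were inoculated i.v. through the ear vein with 1 ml of 7 × 10⁵ CFU/ml. Bacteremia was confirmed at 18 h, after which animals were randomized. Human-like kinetics were delivered by computer-controlled pump through a cava catheter for 48 h. Animals were killed 6 drug half-lives later. Aortic vegetations were weighed, homogenized and cultured quantitatively on plates, with broth culture for 1 week. Results are median log₁₀ CFU/g: 2 for broth-only growth, 0 for sterile. Sterility rates were compared by Fisher's exact test.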

[24] = system: Staphylococcus aureus; assay: Antibacterial activity against glycopeptide-intermediate resistant Staphylococcus aureus HIP 5836 isolate infected New Zealand white rabbit endocarditis model assessed as bacterial count per gram of microbial vegetation at 10 mg/kg, iv administered every 24 hrs for 2 days; assay type: functional; summary of the method: as §5
[25] = Terminal half life in rabbit at 15 mg/kg, iv; assay type: ADME, organism-based, Oryctolagus cuniculus; design: dose 15 mg/kg, route intravenous; conditions: in vivo
Summary of the method: (§6)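 Healthy rabbits (n = 5) received telavancin at 15 mg/kg i.v. Blood was drawn through a carotid artery catheter. Plasma telavancin was measured by a validated LC-MS/MS method with a lower limit of quantitation of 0.25 μg/ml. The first-order elimination constant, β-phase half-life and AUC were derived from the concentration-time data.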

[26] = AUC in rabbit at 15 mg/kg, iv; assay type: ADME, organism-based, Oryctolagus cuniculus; design: dose 15 mg/kg, route intravenous; conditions: plasma; summary of the method: as §6
[27] = system: Oryctolagus cuniculus; assay: Protein binding in rabbit at 15 mg/kg, iv; assay type: ADME, organism-based; design: dose 15 mg/kg, route intravenous; conditions: in vivo
[28] = system: Oryctolagus cuniculus; assay: Protein binding in rabbit at 10 mg/kg, iv; assay type: ADME, organism-based; design: dose 10 mg/kg, route intravenous; conditions: in vivo
[29] = Terminal half life in rabbit at 7.5 mg/kg, iv administered once daily; assay type: ADME, organism-based, Oryctolagus cuniculus; design: dose 7.5 mg/kg, route intravenous; conditions: in vivo
Summary of the method: (§7)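 A computer-controlled pump infused telavancin at precalculated flow rates to reproduce the human 7.5 mg/kg i.v. once-daily serum profile. Plasma levels were measured by validated LC-MS/MS (n = 3 or 5).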

[30] = AUC in rabbit at 7.5 mg/kg, iv administered once daily; assay type: ADME, organism-based, Oryctolagus cuniculus; design: dose 7.5 mg/kg, route intravenous; conditions: plasma; summary of the method: as §7
[31] = Cmax in rabbit at 7.5 mg/kg, iv administered once daily; assay type: ADME, organism-based, Oryctolagus cuniculus; design: dose 7.5 mg/kg, route intravenous; conditions: in vivo; summary of the method: as §7
[32] = Cmax in rabbit at 10 mg/kg, iv administered once daily; assay type: ADME, organism-based, Oryctolagus cuniculus; design: dose 10 mg/kg, route intravenous; conditions: in vivo
[33] = Ratio of AUC in rabbit at 7.5 mg/kg, iv qd to MIC for Staphylococcus aureus HIP 5836 isolate; assay type: functional
Summary of the method: (§8)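 The AUC came from the rabbit infusion simulating human 7.5 mg/kg i.v. once daily. It was divided by each strain's MIC. MICs were determined by CLSI broth microdilution in cation-adjusted Mueller Hinton broth, with S. aureus ATCC 29213 as the control strain.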

[34] = Ratio of AUC in rabbit at 7.5 mg/kg, iv qd to MIC for Staphylococcus aureus ATCC 700788; assay type: functional; summary of the method: as §8
[35] = system: Staphylococcus aureus; assay: Antibacterial activity against glycopeptide-intermediate resistant Staphylococcus aureus ATCC 700788 infected New Zealand white rabbit endocarditis model assessed as survival at 10 mg/kg, iv administered every 24 hrs for 2 days; assay type: functional; summary of the method: as §5
[36] = system: Staphylococcus aureus; assay: Antibacterial activity against glycopeptide-intermediate resistant Staphylococcus aureus ATCC 700788 infected New Zealand white rabbit endocarditis model assessed as sterile bacterial vegetation at 10 mg/kg, iv administered every 24 hrs for 2 days; assay type: functional; summary of the method: as §5
[37] = system: Staphylococcus aureus; assay: Antibacterial activity against glycopeptide-intermediate resistant Staphylococcus aureus ATCC 700788 infected New Zealand white rabbit endocarditis model assessed as bacterial count per gram of microbial vegetation at 10 mg/kg, iv administered every 24 hrs for 2 days; assay type: functional; summary of the method: as §5
[38] = system: Staphylococcus aureus; assay: Antibacterial activity against glycopeptide-intermediate resistant Staphylococcus aureus HIP 5836 isolate infected New Zealand white rabbit endocarditis model assessed as survival at 10 mg/kg, iv administered every 24 hrs for 2 days; assay type: functional; summary of the method: as §5
[39] = system: Homo sapiens; assay: Protein binding in human at 10 mg/kg, iv administered every 24 hrs; assay type: ADME, organism-based; design: dose 10 mg/kg, route intravenous; conditions: in vivo

In the case of CN[C@H](CC(C)C)C(=O)N[C@H]1C(=O)N[C@@H](CC(N)=O)C(=O)N[C@H]2C(=O)N[C@H]3C(=O)N[C@H](C(=O)N[C@H](C(=O)O)c4cc(O)cc(O)c4-c4cc3ccc4O)[C@H](O)c3ccc(c(Cl)c3)Oc3cc2cc(c3O[C@@H]2O[C@H](CO)[C@@H](O)[C@H](O)[C@H]2O[C@H]2C[C@](C)(N)[C@H](O)[C@H](C)O2)Oc2ccc(cc2Cl)[C@H]1O [VANCOMYCIN], the Cmax [1] is reported as 52 µg/mL, the MBC [2] is reported as 128 µg/mL (≈ 88.3 µM) and the MIC [2] is reported as 8 µg/mL (≈ 5.52 µM). The MBC [3] was 128 µg/mL (≈ 88.3 µM), the MIC [3] was 8 µg/mL (≈ 5.52 µM) and the Activity [4] was “Active”. The Activity [5] was “Active”, the half-life [6] was 4.6 h and the AUC at 12 h [7] was 359 µg·h/mL. It also gave a fraction unbound at 12 h [8] of 0.5, an AUC [9] of 101 µg·h/mL and a half-life [10] of 3.8 h. It also gave an AUC [11] of 299 µg·h/mL, a Cmax [12] of 46 µg/mL and a RatioAUC/MIC [13] of 37.3. The RatioAUC/MIC [14] was 37.3, the log10cfu [15] was 6.6 and the log10cfu [16] was 6.7.
Compound CCCCCCCCCCNCCN[C@@]1(C)C[C@H](O[C@H]2[C@H](Oc3c4cc5cc3Oc3ccc(cc3Cl)[C@@H](O)[C@@H](NC(=O)[C@@H](CC(C)C)NC)C(=O)N[C@@H](CC(N)=O)C(=O)N[C@H]5C(=O)N[C@H]3C(=O)N[C@H](C(=O)N[C@H](C(=O)O)c5cc(O)c(CNCP(=O)(O)O)c(O)c5-c5cc3ccc5O)[C@H](O)c3ccc(c(Cl)c3)O4)O[C@H](CO)[C@@H](O)[C@@H]2O)O[C@@H](C)[C@H]1O [TELAVANCIN] has an MBC [2] of 4 µg/mL (≈ 2.28 µM), an MIC [2] of 1 µg/mL (≈ 0.57 µM) and an MBC [3] of 8 µg/mL (≈ 4.56 µM). It also gave an MIC [3] of 4 µg/mL (≈ 2.28 µM), a log10CFU/ml [4] of 2 and a log10CFU/ml [5] of 2. The Cmax [17] was 89 µg/mL, the half-life [18] was 6.18 h and the half-life [19] was 7.41 h. It also gave an AUC at 24 h [20] of 604 µg·h/mL, an AUC at 24 h [21] of 785 µg·h/mL and an Activity [22] of 90%. It also gave an Activity [23] of 31%, a log10cfu [24] of 4.4 and a half-life [25] of 1.2 h. It also gave an AUC [26] of 270 µg·h/mL, an Activity [27] of 90% and an Activity [28] of 90%. The half-life [29] was 4.6 h, the AUC [30] was 638 µg·h/mL and the Cmax [31] was 90 µg/mL. The Cmax [32] was 114 µg/mL, the RatioAUC/MIC [33] was 159.5 and the RatioAUC/MIC [34] was 638. It also gave an Activity [35] of 94%, an Activity [36] of 37% and a log10cfu [37] of 4.6. It also gave an Activity [38] of 94% and an Activity [39] of 90%.
